In ChEMBL document CHEMBL4765349, “Design, synthesis and biological evaluation of novel N-sulfonylamidine-based derivatives as c-Met inhibitors via Cu-catalyzed three-component reaction” (Eur J Med Chem, 2020):

Key:
[1] = system: MKN-45; experiment: Cytotoxicity against human MKN-45 cells assessed as inhibition of cell proliferation measured after 72 hrs by MTT assay; type: functional, cell-based; conditions: MKN-45, 72 h
[2] = system: MDA-MB-231; experiment: Cytotoxicity against human MDA-MB-231 cells assessed as inhibition of cell proliferation measured after 72 hrs by MTT assay; type: functional, cell-based; conditions: MDA-MB-231, 72 h
[3] = system: A549; experiment: cells; conditions: Homo sapiens, A549, 72 h
[4] = system: HT-29; experiment: cells; conditions: Homo sapiens, HT-29, 72 h
[5] = system: A549; experiment: Induction of apoptosis in human A549 cells assessed as early apoptosis at 1 uM measured after 12 hrs by Annexin V-FITC/ Propidium iodide stain based flow cytometry assay relative to control; type: functional
Outline: (§1)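 Cells double-stained with FITC-annexin V and propidium iodide, then flow cytometry gave the percentages of early and late apoptotic cells.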

[6] = system: A549; experiment: Induction of apoptosis in human A549 cells assessed as late apoptosis at 1 uM measured after 12 hrs by Annexin V-FITC/ Propidium iodide stain based flow cytometry assay relative to control; type: functional; outline: as §1

| Compound | IC50 [1] [µM] | IC50 [2] [µM] | IC50 [3] [µM] | IC50 [4] [µM] | Activity [5] [%] | Activity [6] [%] |
| --- | --- | --- | --- | --- | --- | --- |
| CCCCC/C(=N\S(=O)(=O)Cc1ccccc1)Nc1ccc(Oc2ccnc3cc(OC)c(OC)cc23)c(F)c1 | 9.28 | 12.8 | 7.55 | 8.26 | – | – |
| CCCCC/C(=N\S(=O)(=O)Cc1ccccc1)Nc1ccc(Oc2ncnc3cc(OC)c(OC)cc23)c(F)c1 | – | – | 27.1 | 30.5 | – | – |
| COCC/C(=N\S(=O)(=O)Cc1ccc(Cl)cc1)Nc1ccc(Oc2ccnc3cc(OCCCN4CCN(C)CC4)c(OC)cc23)c(F)c1 | 0.61 | 1.24 | 0.32 | 0.36 | – | – |
| COc1cc2nccc(Oc3ccc(N/C(Cc4cccnc4)=N\S(=O)(=O)Cc4ccc(F)cc4)cc3F)c2cc1OC | 18.6 | 22.3 | 13.2 | 15.5 | – | – |
| COCC/C(=N\S(=O)(=O)Cc1ccccc1F)Nc1ccc(Oc2ccnc3cc(OC)c(OC)cc23)c(F)c1 | 3.26 | 5.67 | 2.85 | 3.16 | – | – |
| COc1cc2nccc(Oc3ccc(N/C(Cc4ccsc4)=N\S(=O)(=O)Cc4ccc(F)cc4)cc3F)c2cc1OC | 11.9 | 19.5 | 10.1 | 11.2 | – | – |
| COCC/C(=N\S(=O)(=O)Cc1cccc(C)c1)Nc1ccc(Oc2ccnc3cc(OC)c(OC)cc23)c(F)c1 | 9.15 | 13.1 | 7.54 | 8.02 | – | – |
| COCC/C(=N\S(=O)(=O)Cc1ccc(Cl)cc1)Nc1ccc(Oc2ccnc3cc(OC)c(OC)cc23)c(F)c1 | 1.05 | 2.32 | 0.62 | 0.91 | – | – |
| COc1cc2nccc(Oc3ccc(N/C(Cc4ccccc4)=N\S(=O)(=O)Cc4ccc(F)cc4)cc3F)c2cc1OC | – | 32.5 | 20.4 | 23.7 | – | – |
| COCC/C(=N\S(=O)(=O)Cc1ccc(Cl)c(Cl)c1)Nc1ccc(Oc2ccnc3cc(OCCCN4CCOCC4)c(OC)cc23)c(F)c1 | 0.72 | 1.04 | 0.47 | 0.59 | – | – |
| COCC/C(=N\S(=O)(=O)Cc1ccccc1C)Nc1ccc(Oc2ccnc3cc(OC)c(OC)cc23)c(F)c1 | 5.16 | 8.19 | 4.15 | 4.85 | – | – |
| COCC/C(=N\S(=O)(=O)Cc1cccc(F)c1)Nc1ccc(Oc2ccnc3cc(OC)c(OC)cc23)c(F)c1 | 3.52 | 5.34 | 2.14 | 2.47 | – | – |
| COCC/C(=N\S(=O)(=O)Cc1ccc(Cl)c(Cl)c1)Nc1ccc(Oc2ccnc3cc(OCCCN4CCCCC4)c(OC)cc23)c(F)c1 | 0.88 | 0.93 | 0.67 | 0.78 | – | – |
| COCC/C(=N\S(=O)(=O)Cc1ccc(C)cc1)Nc1ccc(Oc2ccnc3cc(OC)c(OC)cc23)c(F)c1 | 9.75 | 13.7 | 8.02 | 8.74 | – | – |
| COc1cc2nccc(Oc3ccc(N/C(Cc4ccccc4)=N\S(=O)(=O)Cc4ccccc4)cc3F)c2cc1OC | 26.3 | – | 28.4 | 32.6 | – | – |
| CCCCC/C(=N\S(=O)(=O)Cc1ccc(F)cc1)Nc1ccc(Oc2ncnc3ccsc23)c(F)c1 | 12.5 | 16.8 | 10.3 | 11.2 | – | – |
| COCC/C(=N\S(=O)(=O)Cc1ccc(Cl)cc1)Nc1ccc(Oc2ccnc3cc(OCCCN4CCCCC4)c(OC)cc23)c(F)c1 | 0.65 | 1.12 | 0.35 | 0.41 | – | – |
| CCCCOc1cc2nccc(Oc3ccc(N/C(CCOC)=N/S(=O)(=O)Cc4ccc(Cl)cc4)cc3F)c2cc1OC | 3.05 | 5.46 | 2.56 | 2.85 | – | – |
| COCC/C(=N\S(=O)(=O)Cc1ccccc1)Nc1ccc(Oc2ccnc3cc(OC)c(OC)cc23)c(F)c1 | 4.05 | 6.64 | 3.14 | 3.52 | – | – |
| COCC/C(=N\S(=O)(=O)Cc1ccc(Br)cc1)Nc1ccc(Oc2ccnc3cc(OC)c(OC)cc23)c(F)c1 | 11.3 | 12.1 | 7.14 | 8.03 | – | – |

| Compound | IC50 [1] [µM] | IC50 [2] [µM] | IC50 [3] [µM] | IC50 [4] [µM] | Activity [5] [%] | Activity [6] [%] |
| --- | --- | --- | --- | --- | --- | --- |
| COCC/C(=N\S(=O)(=O)Cc1ccc(Cl)c(Cl)c1)Nc1ccc(Oc2ccnc3cc(OCCCN4CCC(C)CC4)c(OC)cc23)c(F)c1 | 1.15 | 1.98 | 0.72 | 0.88 | – | – |
| CCCCC/C(=N\S(=O)(=O)Cc1ccccc1)Nc1ccc(Oc2ncnc3ccsc23)c(F)c1 | 21.9 | 25.6 | 17.3 | 18.6 | – | – |
| CCCCC/C(=N\S(=O)(=O)Cc1ccc(F)cc1)Nc1ccc(Oc2ccnc3cc(OC)c(OC)cc23)c(F)c1 | 5.54 | 9.04 | 4.6 | 5.18 | – | – |
| COc1cc2c(Oc3ccc(NC(=O)C4(C(=O)Nc5ccc(F)cc5)CC4)cc3F)ccnc2cc1OCCCN1CCOCC1 [FORETINIB] | – | – | – | – | 11.25 | 22.9 |
| CCCCOc1cc2nccc(Oc3ccc(N/C(CCOC)=N/S(=O)(=O)Cc4ccc(Cl)c(Cl)c4)cc3F)c2cc1OC | 4.36 | 7.19 | 3.53 | 4.05 | – | – |
| COc1cc2nccc(Oc3ccc(N/C(CC4CCCCC4)=N\S(=O)(=O)Cc4ccc(F)cc4)cc3F)c2cc1OC | 15.2 | 19.7 | 9.43 | 10.3 | – | – |
| COCC/C(=N\S(=O)(=O)Cc1ccc(Cl)c(Cl)c1)Nc1ccc(Oc2ccnc3cc(OC)c(OC)cc23)c(F)c1 | 1.16 | 3.32 | 0.71 | 0.88 | – | – |
| COCC/C(=N\S(=O)(=O)Cc1ccc(Cl)cc1)Nc1ccc(Oc2ccnc3cc(OCCCN4CCC(C)CC4)c(OC)cc23)c(F)c1 | 0.76 | 1.56 | 0.38 | 0.55 | – | – |
| COc1cc2nccc(Oc3ccc(N/C(C)=N/S(=O)(=O)Cc4ccc(F)cc4)cc3F)c2cc1OC | 4.55 | 7.65 | 3.76 | 4.12 | – | – |
| CCCCC/C(=N\S(=O)(=O)Cc1ccc(F)cc1)Nc1ccc(Oc2ccnc3ccsc23)c(F)c1 | 9.17 | 14.6 | 6.23 | 7.06 | – | – |
| CCCCC/C(=N\S(=O)(=O)Cc1ccc(F)cc1)Nc1ccc(Oc2ncnc3cc(OC)c(OC)cc23)c(F)c1 | 23.4 | 31.8 | 18.6 | 22.1 | – | – |
| COCC/C(=N\S(=O)(=O)Cc1ccc(C(F)(F)F)cc1)Nc1ccc(Oc2ccnc3cc(OC)c(OC)cc23)c(F)c1 | 15.3 | 20.4 | 11.3 | 13.2 | – | – |
| COCC/C(=N\S(=O)(=O)Cc1ccc(Cl)c(Cl)c1)Nc1ccc(Oc2ccnc3cc(OCCCN4CCN(C)CC4)c(OC)cc23)c(F)c1 | 0.82 | 1.35 | 0.61 | 0.74 | – | – |
| COc1cc2nccc(Oc3ccc(N/C(Cc4cccnc4)=N\S(=O)(=O)Cc4ccccc4)cc3F)c2cc1OC | 22.9 | 28.3 | 18.1 | 20.6 | – | – |
| COc1cc2nccc(Oc3ccc(N/C(CC4CCCCC4)=N\S(=O)(=O)Cc4ccccc4)cc3F)c2cc1OC | 16.3 | 20.4 | 12.2 | 14.5 | – | – |
| CCCCC/C(=N\S(=O)(=O)Cc1ccccc1)Nc1ccc(Oc2ccnc3ccsc23)c(F)c1 | 11.5 | 15.3 | 8.68 | 9.63 | – | – |
| COc1cc2nccc(Oc3ccc(N/C(C)=N/S(=O)(=O)Cc4ccccc4)cc3F)c2cc1OC | 5.99 | 9.29 | 5.16 | 5.85 | – | – |
| COCC/C(=N\S(=O)(=O)Cc1ccc(F)cc1)Nc1ccc(Oc2ccnc3cc(OC)c(OC)cc23)c(F)c1 | 2.15 | 4.24 | 1.42 | 1.68 | – | – |
| COc1cc2nccc(Oc3ccc(N/C(Cc4ccsc4)=N\S(=O)(=O)Cc4ccccc4)cc3F)c2cc1OC | – | 23.8 | 14.3 | 16.5 | – | – |
